Reference: ChEMBL document CHEMBL4138220, “A fluorine scan of a tubulin polymerization inhibitor isocombretastatin A-4: Design, synthesis, molecular modelling, and biological evaluation” (Eur J Med Chem, 2018)
Blank lines part the entries; values can stand above or below the compound they belong to. Calls of active or inactive are those of the source. The calls are words filed in the database; no cut-off is given here.

Experiments:
[1] = Metabolic stability in human liver microsomes at 5 uM after 120 mins in absence of NADPH by UPLC-MS/MS analysis; type: ADME, microsome; conditions: read-out: Stability
[2] = Metabolic stability in human liver microsomes at 5 uM preincubated for 5 mins followed NADPH addition measured after 120 mins by UPLC-MS/MS analysis; type: ADME, microsome; conditions: read-out: Stability
HCT-116 [3] = assay: Antiproliferative activity against human HCT116 cells after 72 hrs by resazurin-based fluorescence assay; type: functional, cell-based; conditions: HCT-116, 72 h
A549 [4] = assay: Antiproliferative activity against human A549 cells after 72 hrs by resazurin-based fluorescence assay; type: functional, cell-based; conditions: A549, 72 h
K562 = assay: Antiproliferative activity against human K562 cells after 72 hrs by resazurin-based fluorescence assay; type: functional, cell-based; conditions: K562, 72 h
Procedure, shortened: (§1)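 CellTiter-Blue viability. Cells plated at 5 × 10^3 per well and cultured 24 h, then given compound in DMSO (under 0.1%) for 72 h. Resazurin added for 2 h, fluorescence read at ex 560/em 590 nm. […] Run in triplicate. U87-MG grown in DMEM (4.5 g/L glucose, 10% FCS, 1% glutamine). K562, K562R (doxorubicin-resistant), A549 and MCF7 grown in RPMI 1640 (10% FCS, 1% glutamine). All kept at 37 °C, 5% CO2.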

U-87 MG [5] = assay: Antiproliferative activity against human U87 cells after 72 hrs by resazurin-based fluorescence assay; type: functional, cell-based, U-87MG ATCC; procedure, shortened: as §1
MCF7 = assay: Antiproliferative activity against human MCF7 cells after 72 hrs by resazurin-based fluorescence assay; type: functional, cell-based; conditions: MCF7, 72 h; procedure, shortened: as §1
K-562R = assay: Antiproliferative activity against human K562R cells after 72 hrs by resazurin-based fluorescence assay; type: functional, cell-based; procedure, shortened: as §1
[6] = Inhibition of sheep brain tubulin polymerization assessed as reduction in rate of microtubule assembly by DAPI-fluorescence based assay; set-up: species or system Ovis aries
Procedure, shortened: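 Sheep brain tubulin purified by two assembly–disassembly cycles, about 10 µM in buffer at pH 6.6 with MgCl2, EGTA and 1 mm GTP. Assembly followed continuously at 37 °C by DAPI fluorescence. IC50 is the concentration halving the maximum assembly rate versus no compound. Reference compounds run the same day. Average of three experiments.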

[7] = Metabolic stability in human plasma at 5 uM after 120 mins by UPLC-MS/MS analysis; type: ADME, cell-free; conditions: read-out: Stability
Procedure, shortened: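 Compound at 5 µM in human plasma at 37°C, sampled from 0 to 120 min. Stopped with acetonitrile, centrifuged, supernatant dried under nitrogen and reconstituted in 0.2% formic acid water/methanol 75/25. Measured by UPLC-MS/MS as % remaining. Procaine was the positive control.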

[8] = Intrinsic clearance in human liver microsomes at 5 uM preincubated for 5 mins followed by NADPH addition measured after 45 mins by UPLC-MS/MS analysis; type: ADME, microsome; conditions: read-out: CLH
PBL [9] = assay: Cytotoxicity against human PBL cells assessed as reduction in cell viability after 72 hrs by MTS assay; type: cell-based
Procedure, shortened: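 PBMCs from healthy donors were isolated on a Ficoll gradient and cultured overnight at 37°C in RPMI-1640 with 10% FCS. Non-adherent cells were set at 5 × 10⁵/mL with PHA 2.5 µg/mL (proliferating) or without it (quiescent). Serial dilutions 0.001–25 µM final (10 mM DMSO stocks) were applied for 72 h at 37°C, and viability was read by MTS.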

[10] = Induction of basal contraction tone in isolated Wistar rat aorta rings at 10 uM after 10 mins in presence K60 solution (reference value: 0.2 +/- 0.2%); type: tissue-based
[11] = Increase in PGF2alpha-induced contractile response in isolated Wistar rat aorta rings at 10 uM after 10 mins; type: tissue-based
Procedure, shortened: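 Rat aortic rings 2–3 mm in PSS at 37°C, 95% O₂/5% CO₂, pH 7.4, isometric tension at 2 g resting force. Rings were kept if K60 contraction was ≥1.5 g and ACh (10 µM) relaxation ≥15%. Compound (10 µM) or DMSO 0.1% was given for 10 min, then cumulative PGF2α 1 nM–30 µM. Hill fits gave pD2 and Emax as % of K60. N = 6.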

PBL [12] = assay: Cytotoxicity against human PBL cells assessed as reduction in cell proliferation after 72 hrs by MTS assay
Tubulin (Homo sapiens) [13] = biological target: T1, Tubulin (Homo sapiens) (UniProt P68371+Q9H4B7+P0DPH7+P68366+Q13509+Q71U36+P04350+Q3ZCM7+P07437+P68363+Q9BQE3+Q6PEY2+Q13885+Q9BVA1+Q9BUF5); assay: Inhibition of tubulin polymerization in human U87MG cells assessed as multinucleation at 10 nM after 24 hrs by Hoechst-33258 staining based inverted microscopy; type: cell-based
Procedure, shortened: (§2)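 U87-MG on chamber slides, 24 h with 5 or 10 nM, control 0.1% DMSO. Fixed in 2% paraformaldehyde, permeabilized with 0.25% Triton X-100, blocked with BSA/goat serum. Stained with mouse anti-β-tubulin overnight at 4°C, then Alexa 647 anti-mouse plus Hoechst 33258 for 2 h, then Alexa 488 phalloidin for F-actin. Imaged on an inverted microscope with a 60X oil objective.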

Tubulin (Homo sapiens) [14] = biological target: T1, Tubulin (Homo sapiens); assay: Inhibition of tubulin polymerization in human U87MG cells assessed as formation of disorganized actin network at 10 nM after 24 hrs by Hoechst-33258 staining based inverted microscopy; type: cell-based; procedure, shortened: as §2
U-87 MG [15] = assay: Cell cycle arrest in human U87MG cells assessed as accumulation at G2/M phase at 20 nM after 24 hrs by propidium iodide staining based flow cytometry; type: functional; conditions: U-87MG ATCC
Procedure, shortened: (§3)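 Exponentially growing HCT116 (RPMI 1640) or U87-MG (DMEM, 4.5 g/L glucose) cells, each medium with 10% FCS and 1% glutamine, treated 24 h at 20 nM in DMSO, with a DMSO control. DNA content measured by propidium iodide staining and flow cytometry.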

HCT-116 [16] = assay: Cell cycle arrest in human HCT116 cells assessed as accumulation at G2/M phase at 20 nM after 24 hrs by propidium iodide staining based flow cytometry; type: functional; procedure, shortened: as §3
Tubulin (Homo sapiens) [17] = biological target: T1, Tubulin (Homo sapiens); assay: Inhibition of tubulin polymerization in human U87MG cells assessed as shrinkage of microtubule spindles at 10 nM after 24 hrs by Hoechst-33258 staining based inverted microscopy; type: cell-based; procedure, shortened: as §2
Tubulin (Homo sapiens) [18] = biological target: T1, Tubulin (Homo sapiens); assay: Inhibition of tubulin polymerization in human U87MG cells assessed as formation of disorganized microtubule network at 5 nM after 24 hrs by Hoechst-33258 staining based inverted microscopy; type: cell-based; procedure, shortened: as §2
A549 [19] = assay: Potency index, ratio of combretastatin A-4 IC50 to compound IC50 for antiproliferative activity against human A549 cells; type: functional

SMILES: COc1ccc(C(=C(F)F)c2cc(OC)c(OC)c(OC)c2)cc1O
remaining at 2 h, 5 µM [1]: 20%
remaining at 2 h, 5 µM [2]: 5%
IC50 (HCT-116 [3]): 2 nM
IC50 (A549 [4]): 2 nM
IC50 (K562): 2.2 nM
IC50 (U-87 MG [5]): 0.3 nM
IC50 (MCF7): 0.6 nM
IC50 (K-562R): 0.2 nM
IC50 [6]: 2000 nM
remaining at 2 h, 5 µM [7]: 100%
microsomal CLint at 5 µM [8]: 64 µL/min/mg

SMILES: C=C(c1cc(OC)cc(OC)c1)c1ccc(OC(F)(F)F)c([N+](=O)[O-])c1
IC50 (HCT-116 [3]): > 10000 nM

SMILES: C=C(c1ccc(OC(F)(F)F)c(N)c1)c1cc(OC)c(OC)c(OC)c1
IC50 (HCT-116 [3]): 200 nM

SMILES: C=C(c1ccc(OC)c(F)c1)c1cc(OC)c(OC)c(OC)c1
IC50 (HCT-116 [3]): 7 nM
IC50 (A549 [4]): 8 nM
IC50 (K562): 6 nM
IC50 (U-87 MG [5]): 8 nM
IC50 (MCF7): 1 nM
IC50 (K-562R): 2 nM
IC50 [6]: 4000 nM

SMILES: C=C(c1ccc(OC(F)(F)F)cc1)c1c(OC)cc(OC)cc1OC
IC50 (HCT-116 [3]): > 10000 nM

SMILES: COc1ccc(/C=C\c2cc(OC)c(OC)c(OC)c2)cc1O [COMBRETASTATIN A4]
IC50 (K562): 6 nM
IC50 (U-87 MG [5]): 3 nM
IC50 (MCF7): 8 nM
IC50 (K-562R): 23 nM
IC50 [6]: 2100 nM
IC50 (PBL [9]): > 10000 nM
Activity [10]: 0.7%
pD2 [11]: 5.73
IC50 (PBL [12]): 100 to 500 nM

SMILES: C=C(c1ccc(OC)c(N)c1)c1cc(OC)c(OC)c(OC)c1
remaining at 2 h, 5 µM [1]: 6%
remaining at 2 h, 5 µM [2]: 11.6%
IC50 (HCT-116 [3]): 2 nM
IC50 (A549 [4]): 7 nM
IC50 (K562): 5 nM
IC50 (U-87 MG [5]): 9 nM
IC50 (MCF7): 2.9 nM
IC50 (K-562R): 2 nM
IC50 [6]: 2200 nM
Activity [10]: 1.6%
pD2 [11]: 5.79
remaining at 2 h, 5 µM [7]: 94%
microsomal CLint at 5 µM [8]: 46 µL/min/mg

SMILES: C=C(c1ccc(OC(F)(F)F)cc1)c1cc(OC)cc(OC)c1
IC50 (HCT-116 [3]): > 10000 nM

SMILES: C=C(c1ccc(OC(F)(F)F)cc1)c1cc(OC)c(OC)c(OC)c1
IC50 (HCT-116 [3]): 5000 nM

SMILES: C=C(c1cc(OC)c(OC)c(OC)c1)c1ccc(OC(F)(F)F)c([N+](=O)[O-])c1
IC50 (HCT-116 [3]): 4000 nM

SMILES: C=C(c1ccc(OC)c(N)c1)c1cc(F)c(F)c(F)c1
IC50 (HCT-116 [3]): 100 nM

SMILES: C=C(c1ccc(OC)c(O)c1)c1cc(OC)c(OC)c(OC)c1
IC50 (A549 [4]): 20 nM
IC50 (U-87 MG [5]): 8 nM
IC50 (MCF7): 8 nM
IC50 (K-562R): 2.2 nM
IC50 [6]: 2000 nM

SMILES: C=C(c1ccc(OC(F)F)c(N)c1)c1cc(C)nc2ccccc12
IC50 (HCT-116 [3]): 20.2 nM

More lines, main results first:

IC50 (HCT-116 [3]): > 10000 nM
SMILES: COc1ccc(C(C)c2cc(OC)c(OC)c(OC)c2)cc1OC(F)(F)F (stereo not given)

IC50 (HCT-116 [3]): 3000 nM
SMILES: COc1cc(C(C)c2ccc(OC(F)(F)F)c(N)c2)cc(OC)c1OC (stereo not given)

IC50 (HCT-116 [3]): 5000 nM
SMILES: COc1cc(C(C)c2ccc(OC(F)(F)F)c(F)c2)cc(OC)c1OC (stereo not given)

IC50 (HCT-116 [3]): 85 nM
SMILES: COc1ccc(C(C)c2cc(OC)c(OC)c(OC)c2)cc1F (stereo not given)

IC50 (HCT-116 [3]): 30 nM
SMILES: COc1ccc(C(c2cc(OC)c(OC)c(OC)c2)C(F)F)cc1O (stereo not given)

remaining at 2 h, 5 µM [1]: 9%
remaining at 2 h, 5 µM [2]: 3.3%
IC50 (HCT-116 [3]): 1 nM
IC50 (A549 [4]): 2.2 nM
IC50 (K562): 4 nM
IC50 (U-87 MG [5]): 0.6 nM
IC50 (MCF7): 2 nM
IC50 (K-562R): 0.15 nM
IC50 [6]: 400 nM
Activity [10]: 2.2%
pD2 [11]: 5.87
remaining at 2 h, 5 µM [7]: 100%
microsomal CLint at 5 µM [8]: 13.6 µL/min/mg
SMILES: C=C(c1ccc(OC(F)F)c(N)c1)c1cc(OC)c(OC)c(OC)c1
IC50 (PBL [9]): > 10000 nM
IC50 (PBL [12]): > 10000 nM

IC50 (HCT-116 [3]): 9.14 nM
SMILES: COc1cc(C(=C(F)F)c2ccc(OC(F)F)c(N)c2)cc(OC)c1OC

IC50 (HCT-116 [3]): 1500 nM
SMILES: C=C(c1ccc(OC)c(OC(F)(F)F)c1)c1cc(OC)c(OC)c(OC)c1

IC50 (HCT-116 [3]): 2000 nM
SMILES: C=C(c1ccc(OC(F)(F)F)c(F)c1)c1cc(OC)c(OC)c(OC)c1

IC50 (HCT-116 [3]): > 10000 nM
SMILES: COc1cc(C(C)c2ccc(OC(F)(F)F)cc2)cc(OC)c1OC (stereo not given)

IC50 (HCT-116 [3]): 18 nM
SMILES: COc1cc(C(C)c2ccc(OC(F)F)c(N)c2)cc(OC)c1OC (stereo not given)

inhibition (Tubulin (Homo sapiens) [13]): Active
inhibition (Tubulin (Homo sapiens) [14]): Active
remaining at 2 h, 5 µM [1]: < 5%
remaining at 2 h, 5 µM [2]: 13.6%
inhibition (Tubulin (Homo sapiens) [17]): Active
inhibition (Tubulin (Homo sapiens) [18]): Active
IC50 (HCT-116 [3]): 0.9 nM
IC50 (A549 [4]): 2 nM
IC50 (K562): 0.4 nM
IC50 (U-87 MG [5]): 0.2 nM
IC50 (MCF7): 1.5 nM
IC50 (K-562R): 0.1 nM
IC50 [6]: 2000 nM
Activity [10]: 2.1%
pD2 [11]: 5.94
remaining at 2 h, 5 µM [7]: 100%
microsomal CLint at 5 µM [8]: 43 µL/min/mg
SMILES: COc1ccc(C(=C(F)F)c2cc(OC)c(OC)c(OC)c2)cc1N
Activity (U-87 MG [15]): Active
Activity (HCT-116 [16]): Active
IC50 (PBL [9]): > 10000 nM
Ratio IC50 (A549 [19]): 90
IC50 (PBL [12]): > 10000 nM
